Assay results from ChEMBL document CHEMBL1127846, “Influence of amine substituents on 5-HT2A versus 5-HT2C binding of phenylalkyl- and indolylalkylamines” (J Med Chem, 1994).
pKi: −log10 of the molar value.

What was measured:
[1] = The compound evaluated for its receptor selectivity at [125I]- DOI- labeled receptors versus [3H]- ketanserin- labeled receptors,
Outline: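 […] 5-HT2A receptors expressed in transfected GF6 cells, labeled in separate assays with [3H]ketanserin or [125I]DOI. Homogenates were incubated with radioligand and competing drug for 30 min at 37 °C, then filtered through glass-fiber filters and counted by liquid scintillation. Ki values are the mean and SEM of at least two experiments, each run in triplicate.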

[2] = molecular target: T1, 5-hydroxytryptamine receptor 2C (Rattus norvegicus, UniProt P08909); experiment: Affinity against 5-hydroxytryptamine 2C receptor in J1 cells transfected with the rat 5-HT2C gene labeled with [3H]mesulergine.; assay type: cell-based
T1 sequence (P08909 whole entry): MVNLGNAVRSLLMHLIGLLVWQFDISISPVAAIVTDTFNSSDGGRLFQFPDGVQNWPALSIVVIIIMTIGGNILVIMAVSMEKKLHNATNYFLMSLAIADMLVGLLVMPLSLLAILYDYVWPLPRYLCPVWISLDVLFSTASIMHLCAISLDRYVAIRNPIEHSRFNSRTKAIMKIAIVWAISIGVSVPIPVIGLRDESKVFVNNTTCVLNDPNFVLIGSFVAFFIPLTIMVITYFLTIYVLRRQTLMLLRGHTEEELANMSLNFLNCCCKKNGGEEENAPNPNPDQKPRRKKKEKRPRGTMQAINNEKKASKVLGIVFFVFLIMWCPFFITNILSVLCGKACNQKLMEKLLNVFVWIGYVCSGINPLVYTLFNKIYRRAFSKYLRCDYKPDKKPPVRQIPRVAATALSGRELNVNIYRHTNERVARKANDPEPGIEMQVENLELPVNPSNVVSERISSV
Outline: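 Homogenates of J1 cells carrying the rat 5-HT1C (5-HT2C) gene, labeled with [3H]mesulergine. Competing drug and radioligand incubated at 37 °C for 30 min, then filtered through glass-fiber filters and counted by liquid scintillation. Ki given as mean and SEM of at least two experiments, each done in triplicate.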

[3] = molecular target: T2, 5-hydroxytryptamine receptor 2A (Homo sapiens, UniProt P28223); experiment: Affinity against 5-hydroxytryptamine 2A receptor (K) labeled with [3H]ketanserin.
[4] = molecular target: T2, 5-hydroxytryptamine receptor 2A; experiment: Affinity against 5-hydroxytryptamine 2A receptor (D) labeled with [125I]DOI.
[5] = Receptor selectivity [3H]- ketanserin-labeled receptors versus [125I]- DOI-labeled receptors.
[6] = The compound evaluated for its receptor selectivity 5-HT2C receptors versus [125I]- DOI- labeled receptors

T2 sequence (P28223 whole entry): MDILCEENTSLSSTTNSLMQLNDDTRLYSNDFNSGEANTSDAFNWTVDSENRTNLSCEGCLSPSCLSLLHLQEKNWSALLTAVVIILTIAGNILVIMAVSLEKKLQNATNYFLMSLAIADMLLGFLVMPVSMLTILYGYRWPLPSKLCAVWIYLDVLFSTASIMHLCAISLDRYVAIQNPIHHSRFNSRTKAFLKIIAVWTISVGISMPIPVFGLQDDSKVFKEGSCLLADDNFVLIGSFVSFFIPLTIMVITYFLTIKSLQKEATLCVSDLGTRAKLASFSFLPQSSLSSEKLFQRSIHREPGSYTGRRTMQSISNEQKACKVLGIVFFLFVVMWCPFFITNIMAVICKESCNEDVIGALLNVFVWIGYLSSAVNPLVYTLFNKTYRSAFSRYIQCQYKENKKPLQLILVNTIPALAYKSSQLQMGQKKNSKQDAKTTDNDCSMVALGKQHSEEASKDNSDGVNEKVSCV

Compound	Ratio [1]	pKi [2]	pKi [3]	pKi [4]	Ratio [5]	Ratio [6]
CNCCc1c[nH]c2ccc(OC)cc12	110	6.08	6.35	8.39	–	–
CNCCc1cc(OC)c(Br)cc1OC	–	7.00	6.42	8.54	130	34
COc1cc(CCNCc2ccc(F)cc2)c(OC)cc1Br	–	6.44	7.52	8.47	7	80
COc1cc(CCNCc2ccc(N)cc2)c(OC)cc1Br	–	5.99	7.30	7.80	3	64
COc1ccc2[nH]cc(CCNCc3ccc(I)cc3)c2c1	–	5.75	6.40	6.92	3	15
COc1cc(CCNCc2ccc([N+](=O)[O-])cc2)c(OC)cc1Br	–	5.91	6.54	7.24	5	21
COc1ccc2[nH]cc(CCNCc3ccc(Cl)cc3)c2c1	–	5.36	6.25	6.98	5	42
COc1ccc2[nH]cc(CCNCc3ccc(F)cc3)c2c1	–	5.45	6.32	7.40	10	88
COc1cc(CCN2CCCCC2)c(OC)cc1Br	–	5.60	6.05	6.81	6	16
COc1cc(CCNCCCCc2ccccc2)c(OC)cc1Br	–	6.16	7.00	7.57	4	26
COc1cc(CCNCc2ccc(I)cc2)c(OC)cc1Br	–	6.78	7.66	9.40	55	410
COc1cc(CCN(C)C)c(OC)cc1Br	–	6.32	6.38	7.80	26	30
COc1cc(CCNCCCc2ccccc2)c(OC)cc1Br	–	6.51	7.08	7.64	4	13
COc1ccc2[nH]cc(CCNCc3ccccc3)c2c1	–	6.43	7.26	8.28	10	70
COc1ccc2[nH]cc(CCNCc3ccc(Br)cc3)c2c1	–	7.00	8.28	10.00	52	1000
COc1cc(CCNCc2ccccc2)c(OC)cc1Br	–	7.05	7.80	9.52	53	300
COc1cc(CCN)c(OC)cc1Br	–	–	7.47	9.00	–	–
COc1ccc2[nH]cc(CCNCc3ccc(C)cc3)c2c1	–	5.91	6.96	7.52	4	40
COc1ccc2[nH]cc(CCNCc3ccc(N)cc3)c2c1	–	5.17	6.32	6.98	5	64
COc1ccc2[nH]cc(CCNCc3ccc([N+](=O)[O-])cc3)c2c1	–	5.00	5.37	6.85	30	70
COc1cc(CCNCc2ccc(Br)cc2)c(OC)cc1Br	–	7.32	8.80	9.40	4	120
COc1cc(CCNCc2ccc(Cl)cc2)c(OC)cc1Br	–	6.15	6.96	7.82	7	48
CCNCCc1cc(OC)c(Br)cc1OC	–	5.71	6.48	7.40	8	48
COc1ccc(CNCCc2cc(OC)c(Br)cc2OC)cc1	–	6.67	7.80	7.89	1	17
COc1ccc(CNCCc2c[nH]c3ccc(OC)cc23)cc1	–	5.93	7.00	7.80	6	74
COc1ccc2[nH]cc(CCNCCCCc3ccccc3)c2c1	–	5.82	7.66	7.89	2	115
COc1ccc2[nH]cc(CCN3CCCCC3)c2c1	–	< 5.00	6.80	6.64	–	–
COc1cc(CCNCc2ccc(C)cc2)c(OC)cc1Br	–	6.65	7.64	7.85	2	16
CCNCCc1c[nH]c2ccc(OC)cc12	130	5.57	6.03	8.14	–	–
COc1ccc2[nH]cc(CCNCCCc3ccccc3)c2c1	–	6.78	7.30	8.00	5	16
